Results: ChEMBL document CHEMBL1155279, “1,5-Diaryl-2-ethyl pyrrole derivatives as antimycobacterial agents: design, synthesis, and microbiological evaluation” (Eur J Med Chem, 2009)
≈ marks a conversion by molar mass, not a printed value.

System: Mycobacterium tuberculosis
Test: Antimycobacterial activity against rifampicin-resistant Mycobacterium tuberculosis ATCC 35838 by twofold agar dilution method
Assay type: functional
Procedure, shortened: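 Twofold agar dilution in Middlebrook 7H11 agar with 10% OADC (oleic acid, albumin, dextrose). Compounds dissolved in DMSO at 5 mg/mL (one in ethanol at 6 mg/mL), stock, stored cold. MIC determined for each strain. Strains: M. tuberculosis CIP 103471, H37Rv ATCC 27294, rifampicin-resistant ATCC 35838, M. avium CIP 103317.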

CN[C@@H]1[C@H](O[C@H]2[C@H](O[C@H]3[C@H](O)[C@@H](O)[C@H](N=C(N)N)[C@@H](O)[C@@H]3N=C(N)N)O[C@@H](C)[C@]2(O)C=O)O[C@@H](CO)[C@H](O)[C@H]1O [STREPTOMYCIN]
MIC: 0.5 µg/mL (≈ 0.86 µM)

CCc1c(CN2CCSCC2)cc(-c2ccccc2)n1-c1ccccc1
MIC: 4 µg/mL (≈ 11 µM)

CO[C@H]1/C=C/O[C@@]2(C)Oc3c(C)c(O)c4c(O)c(c(/C=N/N5CCN(C)CC5)c(O)c4c3C2=O)NC(=O)/C(C)=C\C=C\[C@H](C)[C@H](O)[C@@H](C)[C@@H](O)[C@@H](C)[C@H](OC(C)=O)[C@@H]1C [RIFAMPIN]
MIC: > 100 µg/mL

CCc1c(CN2CCSCC2)cc(-c2ccccc2)n1-c1ccc(F)cc1
MIC: 4 µg/mL (≈ 10.5 µM)

CCc1c(CN2CCSCC2)cc(-c2ccc(F)cc2)n1-c1ccccc1F
MIC: 2 µg/mL (≈ 5.02 µM)

CCc1c(CN2CCN(C)CC2)cc(-c2ccc(Cl)cc2)n1-c1ccc(Cl)cc1
MIC: 4 µg/mL (≈ 9.34 µM)

CCc1c(CN2CCSCC2)cc(-c2ccccc2F)n1-c1ccccc1F
MIC: 8 µg/mL (≈ 20.1 µM)

CCc1c(CN2CCSCC2)cc(-c2ccc(C)cc2)n1-c1ccc(F)cc1
MIC: 0.25 µg/mL (≈ 0.634 µM)

CCc1c(CN2CCSCC2)cc(-c2ccc(F)cc2)n1-c1ccccc1
MIC: 1 µg/mL (≈ 2.63 µM)
